Assay results from the array DNA melting data of Ke et al. (doi:10.1101/2024.01.08.574731).

Columns and labels:
[1] = folding enthalpy; higher = less favourable; fluorescence melt of hairpins on a sequencing array, two-state fit; details: sodium 0.088 M
How it was run: (§1)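 On a sequenced MiSeq flow cell, library hairpins with annealed Cy3 and quencher oligos were imaged for Cy3 fluorescence in 2.5 °C steps up to 60 °C, in 50 mM Na-HEPES pH 8.0, 25 mM NaCl. Normalisation used pre-quench Cy3 and control constructs. Bootstrapped two-state fits gave melting temperature and folding enthalpy, combined by inverse variance across four replicates and with fitted temperatures raised by 9.35 °C to match UV melts.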

[2] = melting temperature; fluorescence melt of hairpins on a sequencing array, two-state fit, raised by 9.35 °C to match UV melts; details: sodium 0.088 M
How it was run: as §1

Sequence | folding enthalpy [1] [kcal/mol] | Tm [2] [°C]
GATCGTTTCAACGATC ((((((....)))))) | -42 | 59.7
GATCGTTTCGACGATC ((((((....)))))) | -43.1 | 57.7
GATCGTTTCTACGATC ((((((....)))))) | -43 | 55.8
GATCGTTTGCACGATC ((((((....)))))) | -27 | 54.7
GATCGTTTTGACGATC ((((((....)))))) | -40.3 | 57.2
GATCTAAAAGTAGATC ((((((....)))))) | -17.5 | 29.6
GATCTAAACCTAGATC ((((((....)))))) | -33.8 | 39.3
GATCTAAACTAGATC ((((((...)))))) | -23.9 | 36.1
GATCTAACAATAGATC ((((((....)))))) | -17.6 | 33.9
GATCTAACATTAGATC ((((((....)))))) | -22.6 | 39.6
GATCTAACCATAGATC ((((((....)))))) | -31.7 | 38.2
GATCTAACCCTAGATC ((((((....)))))) | -31.1 | 37.5
GATCTAACGTAGATC ((((((...)))))) | -24.5 | 36.1
GATCTAAGACTAGATC ((((((....)))))) | -19.9 | 34.3
GATCTAAGATTAGATC ((((((....)))))) | -32.1 | 37.5
GATCTAAGTATAGATC ((((((....)))))) | -27.7 | 37.9
GATCTAATCCTAGATC ((((((....)))))) | -25.6 | 38.3
GATCTAATGTTAGATC ((((((....)))))) | -34.3 | 40.2

Sequence | folding enthalpy [1] [kcal/mol] | Tm [2] [°C]
GATCTACAATTAGATC ((((((....)))))) | -21.3 | 35.6
GATCTACATTAGATC ((((((...)))))) | -25 | 37.5
GATCTACCCCTAGATC ((((((....)))))) | -38.4 | 39.9
GATCTACCCTTAGATC ((((((....)))))) | -35.6 | 41.8
GATCTACCGCTAGATC ((((((....)))))) | -29.4 | 40
GATCTACCGTTAGATC ((((((....)))))) | -30.5 | 37.8
GATCTACCTCTAGATC ((((((....)))))) | -36.3 | 37.8
GATCTACCTTTAGATC ((((((....)))))) | -30.4 | 38.3
GATCTACGCGTAGATC ((((((....)))))) | -52.1 | 55.5
GATCTACGCTAGATC ((((((...)))))) | -18.5 | 43.4
GATCTACGTATAGATC ((((((....)))))) | -33.8 | 41.2
GATCTACTCATAGATC ((((((....)))))) | -35.5 | 41.7
GATCTACTGATAGATC ((((((....)))))) | -28.8 | 39.3
GATCTACTGCTAGATC ((((((....)))))) | -26.1 | 40.1
GATCTAGACATAGATC ((((((....)))))) | -35 | 47.9
GATCTAGCCTAGATC ((((((...)))))) | -28.4 | 40.8
GATCTAGCGAAAGCTATC (((..(((....)))))) | -10.5 | 22.8
GATCTAGCTTAGATC ((((((...)))))) | -29.4 | 38.1
